In ChEMBL document CHEMBL1124875, “Brain targeting of anti-HIV nucleosides: synthesis and in vitro and in vivo studies of dihydropyridine derivatives of 3'-azido-2',3'-dideoxyuridine and 3'-azido-3'-deoxythymidine” (J Med Chem, 1990):

Tests used:
[1] = (§1) Half life of the compound; type: ADME
[2] = Relative brain exposure of the compound
[3] = serum
[4] = Half life in Human serum; type: ADME, organism-based
Outline: (§2)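 Prodrug added from DMSO standard to an initial 50 or 10 µg/mL in one of four media at 37 °C with shaking: fresh human serum, fresh mouse serum, mouse brain homogenate (1:1 g/mL in physiological phosphate buffer), or phosphate buffer pH 7.4. Sampled 0–10 h. Dihydropyridine, quaternary salt and parent drug were measured by ion-pair HPLC at 260 nm. k is the terminal-phase ln(concentration)–time regression slope, with the associated half-life.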

[5] = Half life in phosphate buffer at pH 7.4; type: ADME
Outline: as §2

Mus musculus [6] = species on record: Mus musculus; assay: In vitro degradation rate constant Mouse brain hom; type: ADME
Outline: as §2

in vivo [7] = conditions: serum
in vivo [8] = conditions: brain
[9] = Half life in Mouse brain hom; type: ADME, organism-based; conditions: brain homogenate
Outline: as §2

[10] = In vitro degradation rate constant in phosphate buffer at pH 7.4; type: ADME
Outline: as §2

Mus musculus [11] = species on record: Mus musculus; assay: In vitro degradation rate constant in Mouse serum; type: ADME
Outline: as §2

[12] = Half life in Mouse serum; type: ADME, organism-based
Outline: as §2

Homo sapiens = species on record: Homo sapiens; assay: In vitro degradation rate constant in Human serum; type: ADME
Outline: as §2

[13] = In vitro anti-HIV activity was determined in peripheral blood mononuclear cells.; type: functional, Homo sapiens
[14] = as §1; type: functional

AUC | T1/2 [1] | Rel brain exposure [2] | AUC [3] | half-life [4] | half-life [5] | Rate constant (Mus musculus [6]) | AUC (in vivo [7]) | AUC (in vivo [8]) | half-life [9] | Rate constant [10] | Rate constant (Mus musculus [11]) | half-life [12] | Rate constant (Homo sapiens) | EC50 ([13]; Homo sapiens) | EC50 [13] | half-life [1] | Compound | T1/2 [14]
11430 ng·h/mL | 4.34 h | 5.47 | 25790 ng·h/mL |  |  |  |  |  |  |  |  |  |  |  |  |  | [N-]=[N+]=N[C@H]1C[C@H](n2ccc(=O)[nH]c2=O)O[C@@H]1CO (stereo in doubt; form 1) [NAVURIDINE] | 
 |  |  |  | 4.95 h | 0.87 h | 1.07 h⁻¹ | 1210 ng·h/mL | 3910 ng·h/mL | 0.65 h | 0.8 h⁻¹ | 1.36 h⁻¹ | 0.51 h | 0.14 h⁻¹ |  |  |  | C[n+]1cccc(C(=O)OC[C@H]2O[C@@H](n3ccc(=O)[nH]c3=O)C[C@@H]2N=[N+]=[N-])c1.[I-] | 
 |  |  |  | 7.7 h | 3.23 h | 3.89 h⁻¹ | 1270 ng·h/mL |  | 0.18 h | 0.21 h⁻¹ | 0.49 h⁻¹ | 1.4 h | 0.09 h⁻¹ | 1.6 nM |  |  | Cc1cn([C@H]2C[C@H](N=[N+]=[N-])[C@@H](COC(=O)C3=CN(C)C=CC3)O2)c(=O)[nH]c1=O | 
 |  |  |  | 4.33 h | 2.13 h | 4.15 h⁻¹ | 4430 ng·h/mL |  | 0.17 h | 0.33 h⁻¹ | 1.24 h⁻¹ | 0.56 h | 0.16 h⁻¹ |  | 1000 nM |  | CN1C=CCC(C(=O)OC[C@H]2O[C@@H](n3ccc(=O)[nH]c3=O)C[C@@H]2N=[N+]=[N-])=C1 | 
 |  |  |  | 34.6 h | 1.25 h | 0.41 h⁻¹ | 600 ng·h/mL | 1290 ng·h/mL | 1.69 h | 0.55 h⁻¹ | 0.64 h⁻¹ | 1.08 h | 0.02 h⁻¹ |  |  |  | Cc1cn([C@H]2C[C@H](N=[N+]=[N-])[C@@H](COC(=O)c3ccc[n+](C)c3)O2)c(=O)[nH]c1=O.[I-] | 
2090 ng·h/mL | 0.84 h |  |  |  |  |  | 25800 ng·h/mL |  |  |  |  |  |  | 200 nM |  |  | [N-]=[N+]=N[C@H]1C[C@H](n2ccc(=O)[nH]c2=O)O[C@@H]1CO (stereo in doubt; form 2) [NAVURIDINE] | 
 |  |  | 25380 ng·h/mL |  |  |  | 26600 ng·h/mL |  |  |  |  |  |  | 2 nM |  | 0.54 h | Cc1cn([C@H]2C[C@H](N=[N+]=[N-])[C@@H](CO)O2)c(=O)[nH]c1=O [ZIDOVUDINE] | 15.8 h
